The results in this text go back to ChEMBL document CHEMBL3734720, “Synthesis of thiophene-thiosemicarbazone derivatives and evaluation of their in vitro and in vivo antitumor activities” (Eur J Med Chem, 2015).

The structures appear in SMILES notation.

Data set [1] can be described thus: Acute toxicity in Balb/C mouse assessed as survival rate at 200 mg/kg, po. It is filed as organism-based. The settings on record: in vivo. The method in brief: (§1)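 Fixed dose procedure following OECD guideline; Balb/C mice (20-35 g) fasted 16 h, groups of 5 given single oral doses stepwise at 600, 400 and 200 mgKg-1; survival and clinical signs of pain, suffering and impending death recorded per OECD guidance.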

Data set [2] can be described thus: Antitumor activity against mouse EAT implanted in Balb/C mouse assessed as change in paw volume at 100 mg/kg, po administered on day 3 post tumor inoculation measured on day 15 by plethysmometer analysis (reference value: 166.5 +/- 6.0%). The class given is functional.
Data set [3] can be described thus: Antitumor activity against mouse EAT implanted in Balb/C mouse assessed as change in paw volume at 30 mg/kg, po administered on day 3 post tumor inoculation measured on day 9 by plethysmometer analysis (reference value: 95.5 +/- 5.2%). It is filed as functional.
In data set [4] the test system is K562. The data set can be described thus: Antiproliferative activity against human K562 cells assessed as growth inhibition after 48 hrs by SRB assay. The class given is functional. The following applies: K562, 48 h. The method in brief: (§2)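 Cells exposed 48 h at 37 °C, 5% CO2 to 0.25, 2.5, 25 and 250 µg/mL in DMSO/RPMI (final DMSO 0.1%); doxorubicin standard at 0.025–25 µg/mL. Plates fixed with 50% TCA before (T0) and after treatment; protein content read by sulforhodamine B at 540 nm. GI50 (µM) from nonlinear regression of concentration–response curves; triplicate.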

Data set [5] is described as follows: Acute toxicity in Balb/C mouse assessed as survival rate at 600 mg/kg, po. The class given is organism-based. The following applies: in vivo. A digest of the protocol:
as §1

For data set [6], the system named is U-251. The data set is described as follows: Antiproliferative activity against human U251 cells assessed as growth inhibition after 48 hrs by SRB assay. The settings on record: U-251, 48 h. The class given is functional. The method in brief: as §2
Data set [7] can be described thus: Antitumor activity against mouse EAT implanted in Balb/C mouse assessed as change in paw volume at 30 mg/kg, po administered on day 3 post tumor inoculation measured on day 3 by plethysmometer analysis (reference value: 40.2 +/- 7.0%). The class given is functional.
In data set [8] the test system is 786-0. The data set can be described thus: Induction of cell death in human 786-0 cells assessed as loss of cell membrane integrity at 50 uM after 24 hrs by annexin V/7-amino-actinomycin D double staining based flow cytometric analysis (reference value: 3.6+/- 0.8%). It is filed as functional.
In data set [9] the test system is NCI-H460. The data set is described as follows: Antiproliferative activity against human NCI-H460 cells assessed as growth inhibition after 48 hrs by SRB assay. It is filed as functional. The settings on record: NCI-H460, 48 h. A digest of the protocol:
as §2

In data set [10] the test system is 786-0. The data set can be described thus: Cell cycle arrest in human 786-0 cells assessed as accumulation at G2/M phase at 25 uM after 24 hrs by propidium iodide based flow cytometric analysis (reference value: 35.7 +/- 0.9%). The class given is functional.

Regarding `S=C(N/N=C/c1cccs1)Nc1ccc(Br)cc1`, the survival in data set [1] and in data set [5] was 100% in each case. The Activity in [2] is 118.6%; in data set [3], 57.1%; in data set [7], 26.8%; in [8], 35.7%; in [10], 35.9%. Besides, the concentration for 50% growth inhibition (GI50) in data set [4] was over 100 µM; in data set [6], 4.2 µM; in data set [9] it was 4.7 µM.
